The results in this text go back to publication PMC8600527 (ACS Omega, 2021).

Structures are written as SMILES.

Assay [1] deals with carrageenan-induced paw edema. Briefly: Carrageenan-induced paw edema in mice. The settings on record: 1 mg/kg; paw volume 0 h vs 10 h. It is filed as in vivo, Balb/c mice. The gist of the method: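 Female Balb/c mice were fasted overnight and dosed orally with test compound at 1, 2 or 5 mg/kg (n = 5 per group). 1% carrageenan in PBS was injected subplantar into the left hind paw. Paw volume was read by plethysmometer at 1, 3, 6, 8 and 10 h. % inhibition was calculated from edema volume in control vs treated groups.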

Assay [2] has as its system macrophage phagocytosis. Briefly: Macrophage phagocytosis by the carbon clearance method. The assay is classed as in vivo, Balb/C mice (Mus musculus). The settings on record: mice, 1 mg/kg. The gist of the method:
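Mice received saline, test compound (1, 2, 5 mg/kg) or dexamethasone (1 mg/kg) as reference. On day 6, carbon ink suspension was injected via the tail vein. Retro-orbital blood was taken at 0 and 30 min, lysed in 0.1% sodium carbonate, and read at 675 nm. Phagocytic index was derived from OD change between the two times (n = 5).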

With `C[C@@H]1C[C@H]2[C@@H]3CCC4=CC(=O)C=C[C@]4(C)[C@@]3(F)[C@@H](O)C[C@]2(C)[C@@]1(O)C(=O)CO` [dexamethasone], in assay [1], the “percentage inhibition of paw edema” value was determined as 88.5%. The phagocytic index in assay [2] is 0.038 ± 0.002.
